The source of these data is ChEMBL document CHEMBL1134666, “Design, synthesis, and biological evaluation of novel nucleoside and nucleotide analogues as agents against DNA viruses and/or retroviruses” (J Med Chem, 2001).

≈ marks a conversion by molar mass, not a printed value. Some results are limits rather than exact numbers.

Assay [1] deals with Vero. As to the kind of experiment: Maximum velocity constant of the rate of phosphorylation was determined against Vero cell thymidine kinase. In kind it is functional, Chlorocebus sabaeus.
The nature of assay [2]: Inhibitory effect on HSV-1 induced mortality in NMRI mice upon (ip) administration at a dose of 150 mk/kg/day. Type of assay: functional, Human alphaherpesvirus 1. The essentials: (§1)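 Two-week-old NMRI mice (~7 g, 15-20 per group) were infected ip with 4 × 10⁴ units HSV-1 (KOS). Compound was given ip once daily for 6 consecutive days starting 4 h postinfection; controls received saline. Mean day of symptom onset and of death were recorded, with % symptom-free and % surviving at day 21, when the experiment ended.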

Assay [3] is described as follows: Inhibitory effect on HSV-1 induced mortality in NMRI mice upon (ip) administration at a dose of 250 mk/kg/day. In kind it is functional, Human alphaherpesvirus 1. In a few lines: as §1
For assay [4], the system named is Moloney murine sarcoma virus. Put plainly: Inhibition of virus-induced cytopathogenicity against moloney murine sarcoma virus(MSV)in CEM cells in cell protection assay. Type of assay: functional, organism-based. The note with it: CCRF-CEM. The essentials: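 Cell-protection assay with Moloney murine sarcoma virus in CEM cells; inhibition of virus-induced cytopathogenicity measured and IC50 derived by linear regression from the average of duplicate determinations.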
A general note: Protection from cytopathic effect is a common read-out in antiviral testing.

The test system of assay [5] is Human immunodeficiency virus 2. Put plainly: Inhibition of cytopathogenicity against human HIV-2(LAV-2) in MT-4 cells. In kind it is functional, organism-based. The conditions noted are these: Human immunodeficiency virus 2, MT4.
Another assay relates to CCRF-CEM. As to the kind of experiment: Cellular toxic effect was determined in CEM cells. In kind it is functional, cell-based. The note with it: Homo sapiens.
Assay [6] is described as follows: Inhibitory effects on HSV-1 induced mortality in NMRI mice upon (ip) administration at a dose of 250 mk/kg/day. In kind it is functional, Human alphaherpesvirus 1. In a few lines:
as §1

Assay [7] is described as follows: Inhibitory effects on HSV-1 induced mortality in NMRI mice upon (ip) administration at a dose of 100 mk/kg/day. In kind it is functional, Human alphaherpesvirus 1. The essentials:
as §1

Assay [8] concerns Human immunodeficiency virus 1. As to the kind of experiment: Inhibition of cytopathogenicity against human HIV-1(IIIB) in MT-4 cells. The conditions noted are these: Human immunodeficiency virus 1, MT4. Type of assay: functional, organism-based.
For another assay, the system named is MT4. As to the kind of experiment: Cellular toxic effect was determined in MT-4 cells. Type of assay: functional, cell-based. The note with it: Homo sapiens.
A short description of assay [9]: Inhibitory effect on HSV-1 induced mortality in NMRI mice upon (ip) administration at a dose of 100 mk/kg/day. In kind it is functional, Human alphaherpesvirus 1. The essentials:
as §1

The nature of assay [10]: Inhibitory effects on HSV-1 induced mortality in NMRI mice upon (ip) administration at a dose of 150 mk/kg/day. Type of assay: functional, Human alphaherpesvirus 1. In a few lines:
as §1

In the next assay the target is T1, Adenosine deaminase (Bos taurus, UniProt P56658).
T1 sequence (P56658 whole entry): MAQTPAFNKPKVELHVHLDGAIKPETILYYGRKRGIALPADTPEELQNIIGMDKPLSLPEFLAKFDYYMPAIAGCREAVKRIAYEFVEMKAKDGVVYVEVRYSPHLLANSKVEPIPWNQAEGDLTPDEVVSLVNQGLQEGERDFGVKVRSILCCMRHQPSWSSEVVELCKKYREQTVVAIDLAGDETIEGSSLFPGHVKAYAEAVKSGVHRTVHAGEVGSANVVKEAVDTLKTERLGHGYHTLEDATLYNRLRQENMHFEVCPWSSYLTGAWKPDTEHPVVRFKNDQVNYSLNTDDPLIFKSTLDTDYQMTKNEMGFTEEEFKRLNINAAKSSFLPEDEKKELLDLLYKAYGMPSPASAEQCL
As to the kind of experiment: Inhibitory activity against adenosine deaminase. In a few lines: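 Calf mucosal adenosine deaminase. Ki determined by the Kaplan method, with ara-A as substrate and the test compound added to the substrate solutions.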

Assay [11] has as its system Vero. Put plainly: Maximum velocity constant of the rate of phosphorylation was determined n the presence of Vero cell thymidine kinase. Type of assay: functional, Chlorocebus sabaeus.

In the case of `Nc1ncnc2c1ncn2[C@@H]1O[C@H](CO)[C@@H](O)[C@@H]1O` [VIDARABINE], in the assay on Vero [1], the “Relative Vmax” value is <3.

Regarding `Nc1ncnc2ncn(COCCO)c12`, the Animal death in [2] and in assay [3] was >21% each time. Moreover, the Symptom initiation in assay [3] is recorded as >21%. In addition, in the assay on Vero [1], the “Relative Vmax” value is <3.

As a reminder, the IC50 is the concentration that gives 50% inhibition. The low end stands for greater potency in that assay, the high end for weaker potency in that assay. On to `Nc1ncnc2c1ncn2[C@@H]1O[C@H](COP(=O)(O)O)[C@@H](OP(=O)(O)COCCn2cnc3ncnc(N)c32)[C@H]1O`, for which the half-maximal inhibitory concentration (IC50) in assay [4] is 17 µg/mL (≈ 28.2 µM); in assay [5], 6.4 µg/mL (≈ 10.6 µM); in the assay with CCRF-CEM it was > 300 µg/mL; in [8], 5.9 µg/mL (≈ 9.79 µM); in the assay on MT4 it was 298 µg/mL (≈ 495 µM). Further, the Animal death in assay [6] and in [7] was >21% throughout. Besides, the Symptom initiation in assay [6] is recorded as >21%; in assay [7], 16%.

For `Nc1ncnc2c1ncn2CCOCP(=O)(O)O` [ADEFOVIR], the IC50 was determined as 2 µg/mL (≈ 7.32 µM) in [4]; 3.8 µg/mL (≈ 13.9 µM) in assay [5]; 285 µg/mL (≈ 1040 µM) with CCRF-CEM; 4.1 µg/mL (≈ 15 µM) in [8]; 274 µg/mL (≈ 1000 µM) in the assay on MT4. In addition, the Animal death was >21% in assay [2], 17% in assay [9] and >21% in [3]. Moreover, in assay [3], the Symptom initiation is on record as >21%.

In the case of `Nc1nc2c(ncn2CCOCP(=O)(O)O)c(=O)[nH]1` [GS-438], the IC50 in assay [4] stood at 0.19 µg/mL (≈ 0.657 µM); in assay [5], 18 µg/mL (≈ 62.2 µM); in the assay on CCRF-CEM it was 12 µg/mL (≈ 41.5 µM); in assay [8], 16 µg/mL (≈ 55.3 µM); with MT4 it was 16 µg/mL (≈ 55.3 µM).

Turning to `Nc1nc2c(ncn2COCCO)c(=O)[nH]1` [ACYCLOVIR], the Animal death in assay [10] is listed as >21%. Further, in [6], the Animal death was >21% and the Symptom initiation is reported as >21%.

On to `Nc1ncnc2ncn(CCOCP(=O)(O)O)c12`, for which the IC50 in assay [4] was 27 µg/mL (≈ 98.8 µM); in assay [5] it was 9.1 µg/mL (≈ 33.3 µM); in the assay with CCRF-CEM, > 300 µg/mL; in assay [8], 7.8 µg/mL (≈ 28.6 µM); in the assay with MT4, > 300 µg/mL. Further, the Symptom initiation in [2] is 15%. The Animal death in [3] is 20%.

`COC1=C(OC)/C(=C/COP(=O)(O)COCCn2cnc3c(O)nc(N)nc32)OC1=O`: the IC50 in [4] was 0.02 µg/mL (≈ 0.0437 µM); in [5] it was 7.1 µg/mL (≈ 15.5 µM); in the assay on CCRF-CEM, 13 µg/mL (≈ 28.4 µM); in assay [8], 6 µg/mL (≈ 13.1 µM); with MT4, 14 µg/mL (≈ 30.6 µM).

One may read the Ki as a measure of affinity in units of concentration, obtained from inhibition or displacement. Higher therefore signals weaker binding. Regarding `COC1=C(OC)/C(=C/COP(=O)(O)COCCn2cnc3c(N)ncnc32)OC1=O`, the IC50 in assay [4] is 0.93 µg/mL (≈ 2.11 µM); in assay [5], 1 µg/mL (≈ 2.27 µM); in the assay on CCRF-CEM it was 280 µg/mL (≈ 634 µM); in [8] it was 1.4 µg/mL (≈ 3.17 µM); in the assay on MT4, 265 µg/mL (≈ 600 µM). Besides, the Animal death in assay [10], in assay [6] and in [7] was >21% each time. Moreover, the Symptom initiation in assay [10], in [6] and in assay [7] was >21% each time. For the same molecule, the Ki on Adenosine deaminase was > 800 µM.

For the molecule `COC1=C(OC)/C(=C/COP(=O)(O)OC[C@H]2O[C@@H](n3cnc4c(N)ncnc43)[C@H](O)[C@@H]2OP(=O)(O)COCCn2cnc3ncnc(N)c32)OC1=O`, the IC50 in assay [4] was 13 µg/mL (≈ 16.9 µM); in assay [5], 4.2 µg/mL (≈ 5.45 µM); with CCRF-CEM, > 300 µg/mL; in [8], 4.9 µg/mL (≈ 6.36 µM); with MT4, > 300 µg/mL. Also, the Animal death in [10], in assay [6] and in [7] was >21% in each case. The Symptom initiation in assay [10] and in assay [6] was >21% each time. At Adenosine deaminase, the Ki is > 800 µM.

Take `Nc1ncnc2c1ncn2COCCO`: the “Relative Vmax” value in the assay on Vero [11] is given as <3.
